Results on one compound are retold here after ChEMBL document CHEMBL5236602, “Synthesis and Characterization of NUC-7738, an Aryloxy Phosphoramidate of 3'-Deoxyadenosine, as a Potential Anticancer Agent” (J Med Chem, 2022).

Data set [1] concerns HEL 92.1.7. The data set is described as follows: Cytotoxicity against human HEL 92.1.7 cells assessed as cell death incubated for 72 hrs by MTS assay. The data set is classed as functional. To be noted: read-out: LC50 (the source's name). The procedure, abridged:
(§1)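 Contracted MTS assay. Cells seeded the day before treatment and exposed 72 h to nine serial concentrations (3.16-fold steps, top 198 μM), tested in duplicate. MTS added, then 4 h at 37 °C and absorbance read. LC50 is the concentration killing 50% of cells. MI% is the maximum inhibition over the tested range.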
A general note: Tetrazolium assays rely on reduction of a dye to a coloured formazan, in cell work by metabolically active cells.

In data set [2] the test system is NCI-H929. In words: Cytotoxicity against human NCI-H929 cells assessed as cell death incubated for 72 hrs by MTS assay. The data set is classed as functional. Conditions: read-out: LC50 (the source's name). The essentials: as §1
Data set [3] deals with RPMI-8226. In words: Cytotoxicity against human RPMI-8226 cells assessed as maximum cell growth inhibition incubated for 72 hrs by MTS assay relative to control. The data set is classed as functional. The procedure, abridged: (§2)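 Cells from the 20-line panel were seeded the day before dosing, then exposed to compound for 72 h. MTS was added, followed by 4 h at 37 °C, and absorbance was read. Nine serial 3.16-fold dilutions were tested, top 198 μM, in duplicate. MI% is the maximum inhibitory effect across the tested concentration range.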

Data set [4] has as its system RL. The data set is described as follows: Cytotoxicity against human RL cells assessed as cell death incubated for 72 hrs by MTS assay. The data set is classed as functional. To be noted: read-out: LC50 (the source's name). The procedure, abridged:
as §1

Data set [5] is described as follows: Cytotoxicity against human HS 445 cells assessed as cell death incubated for 72 hrs by MTS assay. The data set is classed as functional. To be noted: read-out: LC50 (the source's name). The procedure, abridged:
as §1

In data set [6] the test system is HepG2. In words: Cytotoxicity against human HepG2 cells assessed as maximum cell growth inhibition incubated for 72 hrs by MTS assay relative to control. Type of data set: functional. The essentials:
as §2

Data set [7] has as its system HT-29. In words: Cytotoxicity against human HT-29 cells assessed as cell death incubated for 72 hrs by MTS assay. Conditions: read-out: LC50 (the source's name). The data set is classed as functional. The procedure, abridged: as §1
The test system of data set [8] is SW-620. The data set is described as follows: Cytotoxicity against human SW620 cells assessed as cell death incubated for 72 hrs by MTS assay. The data set is classed as functional. To be noted: read-out: LC50 (the source's name). The essentials: as §1
Data set [9] concerns HL-60. The data set is described as follows: Potency index, ratio of 3'-Deoxyadenosine LC50 to test compound LC50 for cytotoxicity against human HL-60 cells assessed as cell death incubated for 72 hrs by MTS assay. The data set is classed as functional.
For data set [10], the system named is K562. The data set is described as follows: Potency index, ratio of 3'-Deoxyadenosine LC50 to test compound LC50 for cytotoxicity against human K562 cells assessed as cell death incubated for 72 hrs by MTS assay. The data set is classed as functional.
The test system of data set [11] is Jurkat. The data set is described as follows: Potency index, ratio of 3'-Deoxyadenosine LC50 to test compound LC50 for cytotoxicity against human Jurkat cells assessed as cell death incubated for 72 hrs by MTS assay. Type of data set: functional.
The nature of data set [12]: Prodrug conversion in human CCRF-CEM cells assessed as fold increase in 3'-dATP level at 50 uM incubated for 2 hrs by LC-MS/MS analysis relative to 3'-Deoxyadenosine. Type of data set: ADME, cell-based.
A short description of data set [13]: Prodrug conversion in human HL-60 cells assessed as fold increase in 3'-dATP level at 50 uM incubated for 2 hrs by LC-MS/MS analysis relative to 3'-Deoxyadenosine. The data set is classed as ADME, cell-based. To be noted: hl-60, 2 h.
Data set [14] in a line: Metabolic stability in pooled cryopreserved human hepatocytes assessed as intrinsic clearance measured per 10^6 cells at 1 uM incubated for 60 mins by HPLC-MS/MS analysis. Type of data set: ADME, cell-based, Hepatocyte. To be noted: 1 h. The procedure, abridged:
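Pooled cryopreserved human hepatocytes were thawed, washed and resuspended in Krebs–Henseleit buffer, pH 7.3. Compound was added at 1 μM final and incubated 0 and 60 min at 37 °C/5% CO2. Reactions were stopped with acetonitrile, centrifuged, and the supernatant analysed by HPLC-MS/MS.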

Molecules are shown by their SMILES.

Consider `C[C@@H](NP(=O)(OC[C@@H]1C[C@@H](O)[C@H](n2cnc3c(N)ncnc32)O1)Oc1cccc2ccccc12)C(=O)OCc1ccccc1` (some centres undefined), for which the CC50 in data set [1] amounted to 2.94 µM; in data set [2], 3.38 µM; in data set [4] it was 1.68 µM; in data set [5] it was 10.2 µM; in data set [7] it was 7.52 µM; in data set [8], 11.4 µM. Moreover, the Imax in data set [3] came to 102%; in data set [6], 95%. Moreover, the figures for the RatioLC50 in data set [9], in [10] and in data set [11] were 3, 3 and 200, respectively. Further, the “fold change (FC)” value in [12] and in [13] was 3 in each case. Moreover, the CLint in [14] was 20.8 µL/min/1e6 cells.
